Screening results: PubChem BioAssay, Sanford-Burnham Center for Chemical Genomics
This is a sample that favours compounds with a hit; in the whole collection about 1.5% have one here.
EBI2 block = EBI2 receptor antagonists, beta-arrestin recruitment, primary screen, cell-based, luminescence, 7a,25-OHC stimulation, uHTS; 7a,25-OHC stimulated; G-protein coupled receptor 183 (Homo sapiens), P32249; actives 0.81% (n = 360,000); AID 651636, 2012; inhibition, % at 5 µM; in the data active means inhibition above about 38%;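 further: enzyme fragment complementation signal reports receptor beta-arrestin coupling in cells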
APJ antagonist = antagonists of human apelin receptor APJ, primary screen, CHO-K1 cells, beta-arrestin complementation, luminescence | P35414 | inhibition, % at 20 µM | actives 0.32% (n = 330,000) | AID 2521, 2010;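 active means inhibition above about 40% at 20 µM, limit read from the data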;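 further: cells challenged with 10 nM apelin-13 agonist together with compound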
APJ ag = agonists of human apelin receptor APJ, primary screen, CHO-K1 cells, PathHunter beta-arrestin, luminescence. actives 0.11% (n = 330,000). 0% DMSO wells, 100% apelin. AID 2520, 2010. P35414. activation, % at 20 µM;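 active means activation more than six SD over the plate average, tested at 20 µM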
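Test system: CHO-K1 APJ beta-arrestin complementation cell line. Amount: cell density 1000 per well. Controls: DMSO negative, 10 nM Apelin-13 positive. Signal: luminescent beta-gal fragment complementation, chemiluminescent substrate. Read-out basis: agonist-driven arrestin binding to APJ. Timing: compound stimulation 90 min at 25 °C, detection 60 min.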
CXCR6 inh = CXCR6 receptor inhibitors, primary screen, cell-based, beta-arrestin, luminescence, CHO-K1 PathHunter, 1536-well; inhibition, % at 20 µM; actives 0.36% (n = 360,000); C-X-C chemokine receptor type 6 (Homo sapiens), O00574; in the data active means inhibition above about 34%, passing the limit was not always enough;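 further: antagonist mode with CXCL16 agonist at 10 nM final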
CCR6 antagonist = CCR6 receptor antagonists, primary screen, cell-based, CHO-K1, luminescence, beta-arrestin, uHTS. inhibition, % at 20 µM. AID 493098, 2011. actives 0.49% (n = 340,000). CHO-K1 CCR6 PathHunter beta-arrestin, CCL20-stimulated;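 active means compounds whose inhibition of the agonist-driven luminescence signal at 20 µM reaches about 50%, limit read from the data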;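 further: cells stimulated with CCL20 at 14 nM final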
Target sequence (P51684 whole entry, looked up): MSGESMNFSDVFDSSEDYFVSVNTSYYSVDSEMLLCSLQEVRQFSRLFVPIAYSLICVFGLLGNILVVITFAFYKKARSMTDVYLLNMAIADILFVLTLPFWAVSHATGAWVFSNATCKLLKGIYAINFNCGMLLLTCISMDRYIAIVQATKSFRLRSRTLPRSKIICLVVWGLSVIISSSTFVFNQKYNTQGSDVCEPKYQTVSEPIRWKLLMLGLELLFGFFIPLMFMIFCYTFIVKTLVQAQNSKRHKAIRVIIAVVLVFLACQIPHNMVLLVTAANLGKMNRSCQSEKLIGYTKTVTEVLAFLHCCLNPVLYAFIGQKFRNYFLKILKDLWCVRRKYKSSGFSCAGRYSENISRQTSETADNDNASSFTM
CXCR6 antag conf = CXCR6 receptor antagonists, confirmation, cell-based, single concentration, beta-arrestin, luminescence; actives 65% (n = 700); shares compounds with CXCR6 inh; CHO-K1 CXCR6 PathHunter beta-arrestin; AID 602409, 2012; inhibition, % at 20 µM;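 active means mean inhibition over four retests above 40%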;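 further: receptor stimulated with 10 nM CXCL16 agonist; beta-galactosidase fragment complementation upon beta-arrestin recruitment to receptor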
Of the large screens only hits and unclear results are named; the others gave an inactive call (follow-up assays come after a bar, where shown).

O=C(N/N=C/c1ccc([N+](=O)[O-])o1)c1sc2ccccc2c1Cl	CXCR6 inh 41.0 | CXCR6 antag conf 43.5
COc1ccccc1CNc1nc(NCc2ccc3occc3c2)c2sccc2n1	none (no result: APJ antagonist, APJ ag, CCR6 antagonist)
O=[N+]([O-])c1ccc(NN=Cc2cccc([N+](=O)[O-])c2)cc1	none (no result: APJ antagonist, APJ ag)
CCOc1ccc(CNc2ccc(N3CCN(Cc4ccccc4)CC3)cc2)cc1	CXCR6 inh 102 | CXCR6 antag conf inactive
CCNC(=O)c1nc[nH]c1C(=O)NCC	CXCR6 inh 59.0 | CXCR6 antag conf inactive
CCCOc1ccc(C(=O)NNC(=S)NC(=O)c2cccs2)cc1	CXCR6 inh 53, CCR6 antagonist 64 | CXCR6 antag conf inactive
CCc1nnc(NS(=O)(=O)c2ccc(Nc3ccc([N+](=O)[O-])c4nonc34)cc2)s1	APJ antagonist 65.2, CXCR6 inh 48.2, CCR6 antagonist 72.7 | CXCR6 antag conf 41.6
COc1ccc(NC(=O)C2(C)CCN2CC2CCCCC2)cc1OC (configuration not stated)	none (no result: APJ antagonist, APJ ag, CCR6 antagonist)
CN(C)/C=C1/C(=O)N(c2ccc([N+](=O)[O-])cc2)N=C1c1ccccc1	none (no result: EBI2 block, CXCR6 inh, CCR6 antagonist)
CC(Oc1ccc(F)cc1)C(=O)Nc1nc(-c2ccccn2)cs1 (configuration not stated)	CXCR6 inh 66.6, CCR6 antagonist 71.4 | CXCR6 antag conf 86.9
Cc1cc(C)cc(NC(=O)C(NCC2CCCO2)c2ccccc2)c1 (configuration not stated)	CXCR6 inh 60 | CXCR6 antag conf inactive
Oc1cccc(/C=N/Nc2cc(N3CCCC3)nc(N3CCCC3)n2)c1	none
O=C1c2cccc3c([N+](=O)[O-])ccc(c23)C(=O)N1Cc1cccnc1	CXCR6 inh 60 (no result: APJ antagonist, APJ ag, CCR6 antagonist) | CXCR6 antag conf 65
CC(C)(C)OC(=O)NCCc1nc(NC(=O)OCc2ccccc2)sc1C(=O)O	none (no result: APJ antagonist, APJ ag, CXCR6 inh, CCR6 antagonist)
NN=C1c2ccccc2C(=O)C1C(=O)C(c1ccccc1)c1ccccc1 (configuration not stated)	CXCR6 inh 40, CCR6 antagonist 63 (no result: APJ antagonist, APJ ag) | CXCR6 antag conf inactive
CCOC(=O)C1C(C(=O)OCC)C2C(=O)C3C(C(=O)OCC)C(C(=O)OCC)C3C(=O)C12 (configuration not stated)	none (no result: APJ antagonist, APJ ag, CCR6 antagonist)
COc1ccc(CCNC(=O)c2cc([C@@H](NC(=O)OC(C)(C)C)C(C)C)sc2N)cc1OC	none (no result: APJ antagonist, APJ ag, CXCR6 inh, CCR6 antagonist)
COCC(=O)N[C@H]1CC[C@@H](CC(=O)NCc2ccccc2OC)O[C@@H]1CO	none (no result: APJ antagonist, APJ ag, CXCR6 inh, CCR6 antagonist)
O=C(NCc1ccco1)c1nc2ccccc2s1	CXCR6 inh 41 | CXCR6 antag conf inactive
COc1ccc(CCN2C(=O)CSCC2(C)C(=O)Nc2ccc3c(c2)OCCO3)cc1OC (configuration not stated)	none (no result: APJ antagonist, APJ ag, CXCR6 inh, CCR6 antagonist)
Cc1cn([C@H]2C[C@H](O)[C@@H](CNCc3ccccc3OCCCN3CCOCC3)O2)c(=O)[nH]c1=O	none (no result: APJ antagonist, APJ ag, CCR6 antagonist)
Cc1csc(-c2nc3ccccc3n2C(C(=O)NC(C)(C)C)c2ccccc2)c1 (configuration not stated)	none (no result: APJ antagonist, APJ ag, CXCR6 inh, CCR6 antagonist)
Cc1cccc(NC(=O)CCC(=O)N/N=C/c2ccco2)c1	CXCR6 inh 78.3 | CXCR6 antag conf inactive
Cc1ccc(-c2cc(C(=O)Nc3ccccc3C(N)=O)c3ccccc3n2)o1	CXCR6 inh 47 | CXCR6 antag conf inactive
CCCCOc1ccc(C(=O)NNC(=S)NC(=O)CC)cc1	CXCR6 inh 57, CCR6 antagonist 68 (no result: APJ antagonist, APJ ag) | CXCR6 antag conf 67
COCCN1C(=O)CSCC1(C)C(=O)NC(C)C (configuration not stated)	none (no result: APJ antagonist, APJ ag, CXCR6 inh, CCR6 antagonist)
CN(Cc1ccc(Cl)cc1Cl)C(=O)Cc1ccc(S(=O)(=O)N2CCOCC2)s1	none (no result: APJ antagonist, APJ ag, CCR6 antagonist)
CSc1ccc(/C=C(\C#N)C(=O)NC2CCCCC2C)cc1 (configuration not stated)	none
Cc1ccc(C(=O)NC(=S)Nc2ccc(NC(=O)c3cccs3)cc2)cc1[N+](=O)[O-]	CXCR6 inh 28.4, CCR6 antagonist 50.4 | CXCR6 antag conf inactive
COC(=O)c1cc(CSc2nc3ccc(C)cc3[nH]2)oc1C	CXCR6 inh 43.3 | CXCR6 antag conf 41.2
Cc1ccc(C(=O)NCCN2CCN(C(=O)c3ccc(C)c(C)c3)CC2)cc1C	none
Nc1ccc2c(c1)C(=O)c1ccccc1-2	none
CN(C)CCNc1ncnc2c1ncn2[C@H]1CN(Cc2ccncc2)C[C@@H](CO)O1	none (no result: APJ antagonist, APJ ag, CCR6 antagonist)
